Results as given in ChEMBL document CHEMBL1125273, “Synthesis and biological evaluation of quinocarcin derivatives: thioalkyl-substituted quinones and hydroquinones” (J Med Chem, 1991).
In brackets after ≈: the same amount, converted by molar mass.

Columns and labels:
[1] = Ratio of the ILS tested compound/quinocarcin was determined in CD2F1 mice on days 1-5.; assay type: functional, Mus musculus
In short: (§1)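 CD2F1 mice (5 per group) received 10^6 P388 cells ip. Drug was given ip on day 1 or on days 1–5. ILS was taken as (T/C − 1) × 100 from median survival times, and each compound's ILS was divided by the ILS of quinocarcin.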

[2] = Antitumor activity in vivo in CD2F1 mice measured in terms of percent increase in lifespan calculated at a dose of 12.5 mg/kg intraperitoneally on day one.; assay type: functional; settings: Mus musculus, ip, route intraperitoneal
In short: (§2)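 P388 lymphocytic leukemia cells (1×10^6) were implanted ip into CD2F1 mice (about 22 g), five mice per group. Drug was given ip from the day after implantation, either once (day 1) or daily on days 1–5. ILS = (T/C − 1) × 100, where T and C are the median survival times of treated and control mice.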

[3] = Antitumor activity in vivo in CD2F1 mice measured in terms of percent increase in lifespan calculated at a dose of 12.5 mg/kg intraperitoneally on days 1-5.; assay type: functional; settings: Mus musculus, ip, route intraperitoneal; in short: as §2
[4] = test system: HeLa; assay: In vitro concentration required to inhibit the growth of HeLa S3 cells by 50%; assay type: functional, cell-based; settings: Homo sapiens
In short: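 HeLa S3 cells (5 × 10⁴) seeded in Eagle's MEM with 10% FBS and 0.06 mg/mL kanamycin; graded drug concentrations, diluted in growth medium, added 24 h after seeding. Incubated 72 h at 37 °C, humidified 5% CO₂. Monolayers then washed, detached with 0.05% trypsin/0.02% EDTA and counted electronically; IC50 taken as concentration giving 50% growth inhibition.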

[5] = Antitumor activity in vivo in CD2F1 mice measured in terms of percent increase in lifespan calculated at a dose of 3.13 mg/kg intraperitoneally on days 1-5.; assay type: functional; settings: Mus musculus, ip, route intraperitoneal; in short: as §2
[6] = Antitumor activity in vivo in CD2F1 mice measured in terms of percent increase in lifespan calculated at a dose of 6.25 mg/kg intraperitoneally on day one.; assay type: functional; settings: Mus musculus, ip, route intraperitoneal; in short: as §2
[7] = Ratio of the ILS tested compound/quinocarcin was determined for day one in CD2F1 mice.; assay type: functional, Mus musculus; in short: as §1
[8] = Antitumor activity in vivo in CD2F1 mice measured in terms of percent increase in lifespan calculated at a dose of 6.25 mg/kg intraperitoneally on days 1-5.; assay type: functional; settings: Mus musculus, ip, route intraperitoneal; in short: as §2
[9] = Antitumor activity in vivo in CD2F1 mice measured in terms of percent increase in lifespan calculated at a dose of 25 mg/kg intraperitoneally on day one.; assay type: functional; settings: Mus musculus, ip, route intraperitoneal; in short: as §2
[10] = test system: CCRF S-180; assay: Ratio of ILS tested compound/quinocarcin against murine sarcoma S-180 tumor cell line implanted subcutaneously in mice and the compound administered intravenously at a dose of 6.25 mg/kg on days 1-5.; assay type: functional, Mus musculus; settings: route intravenous
[11] = test system: Homo sapiens; assay: Ratio of ILS tested compound/quinocarcin against human mammary carcinoma MX-1 cell line implanted subcutaneously in mice and the compound administered intravenously at a dose of 4.41 mg/kg on days 1-5.; assay type: functional; settings: route intravenous
[12] = test system: Homo sapiens; assay: Ratio of ILS tested compound/quinocarcin against human mammary carcinoma MX-1 cell line implanted subcutaneously in mice and the compound administered intravenously at a dose of 12.7 mg/kg on days 1-5.c means number of cured mice.; assay type: functional; settings: route intravenous
[13] = Antitumor activity in vivo in CD2F1 mice measured in terms of percent increase in lifespan calculated at a dose of 5-10 mg/kg intraperitoneally on days 1-5.; assay type: functional, Mus musculus; in short: as §2
[14] = test system: Co-3; assay: Ratio of ILS tested compound/quinocarcin against Co-3 tumor cell line implanted subcutaneously in mice and the compound administered intravenously at a dose of 13.8 mg/kg on days 1-5.; assay type: functional, Homo sapiens; settings: route intravenous
[15] = test system: St-4; assay: Ratio of ILS tested compound/quinocarcin against St-4 tumor cell line implanted subcutaneously in mice and the compound administered intravenously at a dose of 8.78 mg/kg on days 1-5.; assay type: functional, Homo sapiens; settings: route intravenous
[16] = test system: Homo sapiens; assay: Ratio of ILS tested compound/quinocarcin against human mammary carcinoma MX-1 cell line implanted subcutaneously in mice and the compound administered intravenously at a dose of 4.41 mg/kg on days 1-5.c means number of cured mice.; assay type: functional; settings: route intravenous
[17] = test system: LC-06 cell line; assay: Ratio of ILS tested compound/quinocarcin against LC-06 cell lines implanted subcutaneously in mice and the compound administered intravenously at a dose of 5.59 mg/kg on days 1-5.; assay type: functional, Homo sapiens; settings: route intravenous
[18] = test system: CCRF S-180; assay: Ratio of ILS tested compound/quinocarcin against murine sarcoma S-180 tumor cell line implanted subcutaneously in mice and the compound administered intravenously at a dose of 10 mg/kg on days 1-5.; assay type: functional, Mus musculus; settings: route intravenous
[19] = test system: Homo sapiens; assay: Ratio of ILS tested compound/quinocarcin against human mammary carcinoma MX-1 cell line implanted subcutaneously in mice and the compound administered intravenously at a dose of 5.59 mg/kg on days 1-5.c means number of cured mice.; assay type: functional; settings: route intravenous
[20] = test system: St-4; assay: Ratio of ILS tested compound/quinocarcin against St-4 tumor cell line implanted subcutaneously in mice and the compound administered intravenously at a dose of 13.8 mg/kg on days 1-5.; assay type: functional, Homo sapiens; settings: route intravenous

| Structure (SMILES) | R [1] | ILS at 12.5 mg/kg [2] [%] | IC50 [4] [µg/mL] | R [7] | ILS at 6.25 mg/kg [8] [%] | also measured |
| --- | --- | --- | --- | --- | --- | --- |
| COC1=C(SC(C)C)C(=O)C2=C(C[C@H]3[C@H]4[C@H](C(=O)O)C[C@@H](C(C#N)N3[C@H]2CO)N4C)C1=O (stereo partly specified) | 1 | 17 | 0.56 (≈ 1.21 µM) | – | – | ILS at 12.5 mg/kg [3]: 75% |
| CCSC1=C(SCC)C(=O)C2=C(C[C@H]3[C@H]4[C@H](C(=O)O)C[C@@H](C5OC[C@@H]2N53)N4C)C1=O (stereo partly specified) | 0.93 | – | 0.08 (≈ 0.178 µM) | 1.33 | – | ILS at 3.13 mg/kg [5]: 82%; ILS at 6.25 mg/kg [6]: 64% |
| CN1[C@@H]2[C@H](C(=O)O)C[C@H]1C(C#N)N1[C@@H](CO)c3c(O)ccc(O)c3C[C@@H]21 (stereo partly specified) | – | 23 | 6.1 (≈ 17 µM) | – | 23 | – |
| COC1=C(SC(C)C)C(=O)C2=C(C1=O)[C@H](CO)N1C(C#N)[C@@H]3C[C@@H](C(=O)O)[C@H]([C@@H]1C2)N3C (stereo partly specified) | 0.68 | 21 | 1.12 (≈ 2.43 µM) | 0.58 | – | ILS at 12.5 mg/kg [3]: 51% |
| CCCSC1=C(SCCC)C(=O)C2=C(C[C@H]3[C@H]4[C@H](C(=O)O)C[C@@H](C5OC[C@@H]2N53)N4C)C1=O (stereo partly specified) | 0.98 | 58 | 0.03 (≈ 0.0627 µM) | 1.21 | 86 | – |
| COC1=C(SC(C)C)C(=O)C2=C(C1=O)[C@@H]1COC3[C@@H]4C[C@@H](C(=O)O)[C@H]([C@H](C2)N31)N4C (stereo partly specified) | 1 | – | 0.79 (≈ 1.82 µM) | 1.29 | 81 | ILS at 6.25 mg/kg [6]: 31% |
| CCSC1=C(OC)C(=O)C2=C(C1=O)[C@H](CO)N1C(C#N)[C@@H]3C[C@@H](C(=O)O)[C@H]([C@@H]1C2)N3C (stereo partly specified) | 0.76 | – | 2.88 (≈ 6.44 µM) | 0.72 | 59 | ILS at 25 mg/kg [9]: 31% |
| CN1[C@@H]2[C@H](C(=O)O)C[C@H]1C(C#N)N1[C@@H](CO)C3=C(C[C@@H]21)C(=O)C(SC(C)(C)C)=C(SC(C)(C)C)C3=O (stereo partly specified) | 0.5 | – | 0.004 (≈ 0.00749 µM) | 1.26 | – | ILS at 3.13 mg/kg [5]: 46%; ILS at 25 mg/kg [9]: 48% |
| CSc1c(O)c2c(c(O)c1SC)[C@H](CO)N1C(C#N)[C@@H]3C[C@@H](C(=O)O)[C@H]([C@@H]1C2)N3C (stereo partly specified) | 0.86 | – | 0.09 (≈ 0.199 µM) | 1.09 | – | T/C [10]: 0.4; ILS at 3.13 mg/kg [5]: 92%; ILS at 6.25 mg/kg [6]: 47%; T/C [11]: 0.067; T/C [12]: 0 |
| CN1[C@@H]2[C@H](C(=O)O)C[C@H]1C(C#N)N1[C@@H](CO)C3=C(C[C@@H]21)C(=O)C(SCCO)=C(SCCO)C3=O (stereo partly specified) | – | 26 | 2.47 (≈ 4.85 µM) | 0.62 | 20 | – |
| CSc1c(O)c2c(c(O)c1SC)[C@@H]1COC3[C@@H]4C[C@@H](C(=O)O)[C@H]([C@H](C2)N31)N4C (stereo partly specified) | 0.57 | 65 | 0.13 (≈ 0.306 µM) | 1.51 | 59 | – |
| COc1cccc2c1[C@@H]1COC3[C@@H]4C[C@@H](C(=O)O)[C@H]([C@H](C2)N31)N4C (stereo partly specified) | 1 | 48 | 0.11 (≈ 0.333 µM) | 1 | – | ILS [13]: 120%; T/C [14]: 0.22; T/C [15]: 0.55; T/C [16]: 0; T/C [17]: 0.23; T/C [18]: 0.74; T/C [19]: 0.01; T/C [20]: 0.42 |
